Hits are enriched below; roughly 6.5% of the tested compounds scored in any of these assays.
PostGolgi ctrl: inhibits growth of the yeast control strain. inhibition, % at 10 µM. efflux-deficient yeast background strain, growth absorbance A615, 16 h. 5% of 98,000 active. AID 738
Calb biofilm kill: kills Candida albicans biofilms | C. albicans biofilm + clotrimazole, Alamar Blue | inhibition, % at 6 µM | 0.14% of 85,000 active | AID 834;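 active = inhibition above 20%; inactive = inhibition below 20%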;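 note: preformed 24 hr biofilms exposed to compound for 48 hr; 0% = biofilm without compound and 100% = blank killed by clotrimazole plus chlorhexidine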
Pyk2 oligo antag: blocks oligomerization of human Pyk2 in cells | 0.83% of 99,000 active | Q14289 | z-score (the deposit names both 25 µM and 10 µM) | Q293 cells, Pyk2 FERM NanoBiT luminescence; active compounds read low;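 active = Z-score of -3 or lower, scaled per plate to the spread of control and sample wells; inactive = z-score above -3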;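 note: negative z-score means lost luminescence so less FERM oligomerization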
E coli WT exp: growth inhibitors of E. coli BW25113 wild type. OD600 absorbance. growth inhibition, % at 100 µM. 0.15% of 98,000 active. AID 710;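 active = growth inhibition above about 50% at one test dose, limit read from the data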;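 note: growth measured after 20 h incubation at 37 °C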
Ecoli tolC: blocks growth of E. coli BW25113 tolC mutant. growth inhibition, % at 10 µM (by protocol). OD615. AID 573. 2.2% of 65,000 active;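 active = growth inhibition at or above a cutoff equal to the mean over every tested compound plus 3 SD, cut at about 60% in these data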;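 note: growth measured after 20 h incubation at 37 °C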
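Test system: E. coli BW25113 ΔtolC::kan bacteria | Medium: Kanamycin-containing LB broth (50 µg/mL) | Dosing: One dose of 10 µM final | Times: 20 h incubation with compound, 37 °C | Detection: Optical density read at 615 nm | Read-out basis: Percent growth inhibition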
PostGolgi yeast: growth inhibition of a yeast mutant, post-Golgi transport screen; inhibition, % at 10 µM; 0.9% of 98,000 active; post-Golgi transport phenotypic cell assay;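 note: yeast cells grown in 1536-well plates; yeast grown about 18 h at 30C before absorbance read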
Starred values were filed as active, the others as inactive; . = no result shown. Cut-off read from the data, not from the text of the source, unless noted: active = inhibition above about 30%; inactive = the rest.

SMILES | PostGolgi ctrl | Calb biofilm kill | Pyk2 oligo antag | E coli WT exp | Ecoli tolC | PostGolgi yeast
Cc1ccc(S(=O)(=O)Cc2ccc(C(=O)N3CCCC3)o2)cc1 | -2 | 12 | . | 2 | -9 | 1
COc1ccc(N2CS(=O)(=O)/C(=C/N(C)C)C2=O)cc1 | 2 | . | 0.68 | 11 | . | 1
Clc1ccccc1CN(Cc1ccco1)Cc1nnnn1C1CCCC1 | . | 1 | -2.1 | . | . | .
Cc1noc(C)c1Cc1ccc(O)cc1 | 17 | . | -0.41 | 6 | . | 16
Cc1ccc(CSc2nc3ccccc3cc2C=O)cc1 | 38* | . | -0.18 | 5 | . | 75*
c1ccc2sc(Cc3nnc4n3CCCCC4)nc2c1 | 41* | 5 | -0.16 | -3 | -14 | -2
Cc1ccc(OCc2n[nH]c(=S)n2C2CCCCC2)cc1 | 41* | -2 | 0.23 | 1 | . | -2
COc1ccc(CN(C(=O)CN2C(=O)C(C)Oc3ccccc32)C2CCCC2)c(OC)c1 (stereo not drawn) | 13 | -8 | -2.5 | -6 | 67* | -5
O=C(c1ccco1)N1CCC(c2ccccc2)C1 (stereo not drawn) | 17 | . | -0.33 | 1 | -2 | 4
CCOC(=O)CCS(=O)(=O)c1nc(-c2ccccc2)cc(C(F)(F)F)n1 | 73* | -1 | 0.15 | -7 | 43 | -6
COc1cccc(/C=N\NC(=O)c2sc(N)nc2C)c1OC | 6 | . | -0.04 | 1 | . | -2
CCOC(=O)c1c(C)[nH]c(C)c1C(=O)Cn1nnc(-c2ccccc2C)n1 | 26 | -1 | -1.8 | -18 | 63* | -3
O=C(NCCCn1ccnc1)c1cc(-c2ccc3c(c2)OCO3)on1 | -4 | . | -0.04 | 8 | 7 | -3
N#CC1=C(N)N(c2ccccc2Sc2ccccc2)C(=O)C1 | 35* | 5 | -1.1 | 3 | 4 | -7
Cc1ccc(N(C(C)C(=O)O)S(=O)(=O)c2cccnc2)cc1 (stereo not drawn) | 2 | 24* | . | 4 | -21 | 2
O=C1c2ccccc2NC(c2ccc(Cl)cc2Cl)N1O (stereo not drawn) | 11 | 7 | -0.31 | 58* | 13 | 3
CN(Cc1ccccc1)C(=O)CSc1nc2ccccc2c(=O)n1Cc1ccco1 | 56* | 1 | -1.6 | -30 | 67* | 7
COc1ccccc1-c1c(C)c(C)nc(N)c1C#N | 5 | 6 | -0.42 | -6 | 3 | 1
CCC1(C)Cc2ccccc2-c2nc(NCCO)n(-c3ccc(C)cc3)c(=O)c21 (stereo not drawn) | 35* | 7 | -1.7 | -13 | . | 1
Cc1ccc(S(=O)(=O)N2CCN(C(=O)C3Cc4ccccc4CN3C(=O)c3ccco3)CC2)cc1 (stereo not drawn) | 3 | 5 | 1.3 | 0 | -9 | 8
Cc1ccc(S(=O)(=O)NCC(=O)N(CC(=O)NC2CCCCC2)CC2CCCO2)cc1 (stereo not drawn) | 6 | 6 | 0.86 | -4 | . | 1
O=C(O)CCC(=O)N1CCN(c2nc(-c3ccccc3Cl)c3cc(Br)ccc3n2)CC1 | 8 | 1 | 0.4 | 11 | . | 17
Cc1ccccc1NS(=O)(=O)c1cc(C(=O)Nc2cccc(N(C)S(C)(=O)=O)c2)ccc1C | 7 | . | -3* | -15 | . | -3
O=C(Nc1cc(C(F)(F)F)ccc1N1CCCCC1)c1cccc([N+](=O)[O-])c1 | 29 | . | 0.33 | -11 | . | 2
COc1cccc2c1OC1(C)CC2NC(=O)N1c1cccc(C(=O)Nc2ccc3c(c2)OCCO3)c1 (stereo not drawn) | 5 | 2 | -1.1 | -5 | -7 | 2
SMILES | PostGolgi ctrl | Calb biofilm kill | Pyk2 oligo antag | E coli WT exp | Ecoli tolC | PostGolgi yeast
O=C(CCC1CCCC1)N1CCN(C(=O)c2cccnc2)CC1 | -4 | 3 | 0.11 | 7 | 1 | 1
Cc1ccc(-c2ccc(=O)n(CC(=O)NCCCN3CCCCC3C)n2)cc1 (stereo not drawn) | 9 | 5 | 0.1 | 4 | 3 | -8
CCOC(=O)C(C(C)=O)C(c1ccc(OCCC(C)C)cc1)C(C(C)=O)C(=O)OCC (stereo not drawn) | . | 7 | 0.59 | . | . | .
CC(=O)c1n[nH]nc1Nc1nc(C)cc(C)n1 | . | . | -0.31 | . | -2 | .
CN(Cc1ccccc1)C(=O)Cn1c(=O)oc2cc(S(=O)(=O)N3CCCC3)ccc21 | 35* | 11 | . | 0 | . | 1
O=C(Nc1cccc2c1CCCC2)C1CCCN(S(=O)(=O)c2cccc3nonc23)C1 (stereo not drawn) | 5 | 5 | 0.59 | -8 | 22 | -7
COc1ccc(S(=O)(=O)N(Cc2ccccc2)Cc2nc3ccccc3c(=O)[nH]2)cc1 | 1 | 4 | -2.5 | -5 | -29 | -2
CCOC(=O)C1=C(CC)Nc2ccccc2N=C1NC(=O)Cn1cnc2ccccc2c1=O | 5 | 5 | -0.25 | -15 | -5 | -1
O=C(c1cccs1)N(Cc1ccccn1)Cc1ccco1 | 8 | . | -0.17 | -2 | -17 | -4
COCCCn1c(CCC(=O)O)ccc1-c1cccs1 | 30* | 2 | 0.8 | 1 | 2 | -2
COc1ccc(C(=O)Nc2nc(C)c(C(=O)N(C)C)s2)cc1OC | 34* | 8 | -0.35 | 0 | -7 | 9
Cc1c(-n2cc(C(=O)O)c(=O)c3cc(F)c(N4CCCC4)c(F)c32)c(=O)n(-c2ccccc2)n1C | . | 9 | 0.26 | . | -29 | .
CCN(Cc1cc2ccc(C)cc2[nH]c1=O)C(=O)c1ccncc1 | 44* | 3 | . | -3 | 3 | -12
COc1cccc(C(=O)N(Cc2ccc3c(c2)OCO3)Cc2nc3ccccc3c(=O)[nH]2)c1 | 4 | 5 | -3.4* | -2 | -2 | -11
O=C(CN1CCN(c2ncccn2)CC1)Nc1ccccc1-n1cccc1 | 5 | . | -0.09 | -2 | 14 | -3
N#Cc1ccc(-c2ccc(OCC(O)Cn3nnc4ccccc43)cc2)cc1 (stereo not drawn) | 35* | 9 | -1.5 | -7 | 6 | -2
COc1ccc2nc(SCC(=O)N(C)C3CCCCC3)c(C#N)cc2c1 | 23 | 8 | -2.9 | -9 | 63* | 12
O=C(COC(=O)c1cc(-c2ccc(Cl)s2)nc2ccccc12)NCc1ccco1 | 33* | 5 | -1 | -19 | . | -9
Cc1cccc(N2CCN(C(=O)c3ccc(CS(=O)(=O)c4ccccc4C)o3)CC2C)c1 (stereo not drawn) | 14 | 12 | -1.4 | -11 | 18 | -2
COc1ccc(-c2cc(C(=O)N3CC4(C)CC3CC(C)(C)C4)no2)cc1OC (stereo not drawn) | 16 | 3 | -1.5 | -6 | 71* | 7
Cc1cccc(C)c1NC(=O)CSc1nnc(C)n1-c1ccccc1 | . | -4 | 4.1 | . | . | .
O=C(Nc1cccc2cccnc12)c1cccnc1 | 13 | -4 | 0.23 | 5 | 0 | -2
COc1ccc(N2CCN(/C(=N\S(=O)(=O)c3ccccc3)Nc3nc(C)cc(C)n3)CC2)cc1 | 2 | 11 | -0.68 | -2 | 6 | 6
CCOc1nc(NCc2ccco2)nc(Nc2ccc(OC)cc2)n1 | 27 | 2 | -2.5 | -11 | -9 | -4
COc1ccc(S(=O)(=O)N2CCN(Cc3ccc4c(c3)OCO4)CC2)c2ccccc12 | 35* | 13 | . | -4 | 25 | -7
Cc1cc(NC(=O)Cn2cnc3c2c(=O)n(C)c(=O)n3C)n(-c2ccccc2)n1 | -9 | 4 | -0.4 | 4 | -22 | -12
O=C(N/N=C/c1cccs1)c1cc(-c2ccc3ccccc3c2)n[nH]1 | 59* | . | -0.72 | -21 | . | -3
COc1cc(S(=O)(=O)NCCN2CCOCC2)c(OC)cc1Cl | 32* | -3 | -0.05 | 7 | -2 | -3
